Measurements reported in ChEMBL document CHEMBL4130635, “2,4-Diaminoquinazolines as Dual Toll-like Receptor (TLR) 7/8 Modulators for the Treatment of Hepatitis B Virus” (J Med Chem, 2018).
Active and inactive are the calls of the source. The calls are words filed in the database; no cut-off is given here.

Tests used:
[1] = molecular target: T1, Toll-like receptor 7 (Homo sapiens) (UniProt Q9NYK1); experiment: Agonist activity at TLR7 in human PBMC assessed as suppression of HCV replicon replication in human HuH7 luc/neo cells harboring RNA encoding bicistronic expression construct comprising wild type HCV type 1b NS3-NS5B regions exposed to conditioned media from compound treated PBMCs after 24 hrs by luciferase reporter gene assay; type: cell-based
T1 sequence (whole entry): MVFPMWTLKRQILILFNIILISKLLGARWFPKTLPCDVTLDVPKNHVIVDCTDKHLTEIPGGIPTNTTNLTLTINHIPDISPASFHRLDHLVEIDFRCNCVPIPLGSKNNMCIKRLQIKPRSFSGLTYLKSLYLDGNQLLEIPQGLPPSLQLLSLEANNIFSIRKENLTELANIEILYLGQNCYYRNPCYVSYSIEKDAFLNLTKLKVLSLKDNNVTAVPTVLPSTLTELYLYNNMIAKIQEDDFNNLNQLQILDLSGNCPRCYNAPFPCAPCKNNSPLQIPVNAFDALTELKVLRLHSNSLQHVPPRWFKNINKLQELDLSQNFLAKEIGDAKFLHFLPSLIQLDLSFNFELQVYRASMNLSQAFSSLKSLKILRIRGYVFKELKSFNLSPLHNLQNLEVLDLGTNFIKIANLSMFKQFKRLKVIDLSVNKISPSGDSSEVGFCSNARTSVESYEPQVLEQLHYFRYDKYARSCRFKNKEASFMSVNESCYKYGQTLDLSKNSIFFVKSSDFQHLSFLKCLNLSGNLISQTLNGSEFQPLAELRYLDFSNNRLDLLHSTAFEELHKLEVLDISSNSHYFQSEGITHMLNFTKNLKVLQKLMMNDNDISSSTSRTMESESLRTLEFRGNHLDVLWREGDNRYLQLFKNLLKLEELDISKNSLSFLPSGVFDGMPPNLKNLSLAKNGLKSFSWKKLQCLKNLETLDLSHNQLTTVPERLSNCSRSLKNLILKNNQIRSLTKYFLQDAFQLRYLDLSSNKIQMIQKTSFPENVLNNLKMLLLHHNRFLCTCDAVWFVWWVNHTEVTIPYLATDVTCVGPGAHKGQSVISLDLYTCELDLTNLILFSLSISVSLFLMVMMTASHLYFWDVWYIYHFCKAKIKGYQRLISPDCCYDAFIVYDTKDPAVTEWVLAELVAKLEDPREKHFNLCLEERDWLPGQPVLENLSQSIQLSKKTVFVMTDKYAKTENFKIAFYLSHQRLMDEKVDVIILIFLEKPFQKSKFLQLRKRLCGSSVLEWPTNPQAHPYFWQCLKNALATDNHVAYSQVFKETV
How it was run: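 Human PBMCs were incubated with compound. Their medium was then transferred onto an HCV replicon system, so the antiviral read-out reflects interferon and cytokines the PBMCs induced. Values are reported as lowest effective concentration (LEC), averaged when determined in two or more independent experiments.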

[2] = test system: Liver; experiment: Proinflammatory activity in C57BL/6J mouse liver assessed as IL-1beta levels at 30 mg/kg, po by multiplex assay; type: functional
[3] = AUC (0 to last) in C57BL/6J mouse liver at 30 mg/kg, po by LC-MS analysis; type: ADME, organism-based; conditions: in vivo
How it was run: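 Healthy C57BL/6 mice were dosed once by mouth at 0.3, 1, 3, 10 or 30 mg/kg in 20% HP-β-CD, in groups of 15 per dose. Three mice per group were sacrificed at 0.5, 1, 2, 4 or 7 h, and plasma and liver compound levels were measured by LC–MS. Values were rounded to whole numbers.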

[4] = Absolute bioavailability in cynomolgus monkey at 1 to 30 mg/kg; type: ADME, organism-based, Macaca fascicularis; conditions: in vivo
[5] = test system: Cynomolgus monkey; experiment: Induction of G-CSF in cynomolgus monkey plasma at 3 mg/kg, po after 24 hrs by Luminex assay (reference value: 85 pg/ml); type: functional, organism-based; conditions: Macaca fascicularis
How it was run: (§1)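 Healthy cynomolgus monkeys given single oral doses of 1, 3, 9 and 30 mg/kg, with a 2-week wash-out planned between doses. Systemic cytokine levels in plasma were sampled at 0.5, 1, 2, 4, 9 and 24 h postdose.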

[6] = test system: Plasma; experiment: Induction of IFNalpha levels in C57BL/6J mouse plasma at 30 mg/kg, po by ELISA; type: functional
[7] = Protein binding in cynomolgus monkey plasma fraction at 5 uM after 4.5 hrs LC-MS/MS-based rapid equilibrium dialysis method; type: ADME, cell-free, Macaca fascicularis; conditions: read-out: PPB (converted)
[8] = test system: Plasma; experiment: Proinflammatory activity in C57BL/6J mouse plasma assessed as IL-1beta levels at 0.3 mg/kg, po by multiplex assay (reference value: 60 pg/ml); type: functional
[9] = test system: Plasma; experiment: Effect on cytokine profile in C57BL/6J mouse plasma assessed as IFNgamma levels at 0.3 mg/kg, po by multiplex assay; type: functional, organism-based
How it was run: (§2)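 Single oral gavage in 20% HP-β-CD to healthy C57BL/6 mice, groups of 15 at 0.3, 1, 3, 10 or 30 mg/kg. Three mice per group sacrificed at 0.5, 1, 2, 4 or 7 h. Plasma and liver cytokines by multiplex, maximum level reported, rounded to nearest multiple of 5.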

[10] = molecular target: TLR7 and TLR8 (Homo sapiens) (UniProt Q9NYK1+Q9NR97); experiment: Agonist activity at TLR7/8 in human PBMCs co-cultured with primary human hepatocytes infected with HBV genotype C for 12 days assessed as increase in IL-1beta levels up to 5 uM measured after 42 days
[11] = test system: Cynomolgus monkey; experiment: Plasma concentration in cynomolgus monkey at 30 mg/kg, po by LC-MS analysis; type: ADME, organism-based, Macaca fascicularis; conditions: in vivo
[12] = test system: Liver; experiment: Proinflammatory activity in C57BL/6J mouse liver assessed as TNFalpha levels at 3 mg/kg, po by multiplex assay (reference value: 15 pg/g); type: functional
[13] = test system: Liver; experiment: Anti-inflammatory activity in C57BL/6J mouse liver assessed as IL-10 levels at 30 mg/kg, po by multiplex assay (reference value: 2 pg/g); type: functional; how it was run: as §2
[14] = test system: Cynomolgus monkey; experiment: Effect on cytokine profile in cynomolgus monkey plasma assessed as IP10 levels at 9 mg/kg, po after 24 hrs by Luminex assay (reference value: 18.5 pg/ml); type: functional, Macaca fascicularis; how it was run: as §1
[15] = test system: Plasma; experiment: Effect on cytokine profile in C57BL/6J mouse plasma assessed as IFNgamma levels at 10 mg/kg, po by multiplex assay; type: functional; how it was run: as §2
[16] = test system: Cynomolgus monkey; experiment: Induction of IFNalpha levels in cynomolgus monkey plasma at 30 mg/kg, po after 24 hrs by ELISA; type: functional, Macaca fascicularis; how it was run: as §1
[17] = test system: Plasma; experiment: Effect on cytokine profile in C57BL/6J mouse plasma assessed as IL-12p70 levels at 10 mg/kg, po by multiplex assay (reference value: 560 pg/ml); type: functional; how it was run: as §2
[18] = test system: Liver; experiment: Proinflammatory activity in C57BL/6J mouse liver assessed as CXCL-1 levels at 0.3 mg/kg, po by multiplex assay (reference value: 25 pg/g); type: functional
[19] = Cmax in C57BL/6J mouse liver at 3 mg/kg, po by LC-MS analysis; type: ADME, organism-based; set-up: dose 3 mg/kg, route oral
How it was run: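 Healthy C57BL/6 mice, groups of 15, given a single oral dose (0.3, 1, 3, 10 or 30 mg/kg) in 20% HP-β-CD. Blood drawn at 0.5 h. Three mice per group sacrificed at 0.5, 1, 2, 4 or 7 h, and compound in plasma and liver measured by LC−MS. Values rounded to whole numbers.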

TLR7 and TLR8 (Homo sapiens), sequence (Q9NR97 whole entry, looked up, one chain of several): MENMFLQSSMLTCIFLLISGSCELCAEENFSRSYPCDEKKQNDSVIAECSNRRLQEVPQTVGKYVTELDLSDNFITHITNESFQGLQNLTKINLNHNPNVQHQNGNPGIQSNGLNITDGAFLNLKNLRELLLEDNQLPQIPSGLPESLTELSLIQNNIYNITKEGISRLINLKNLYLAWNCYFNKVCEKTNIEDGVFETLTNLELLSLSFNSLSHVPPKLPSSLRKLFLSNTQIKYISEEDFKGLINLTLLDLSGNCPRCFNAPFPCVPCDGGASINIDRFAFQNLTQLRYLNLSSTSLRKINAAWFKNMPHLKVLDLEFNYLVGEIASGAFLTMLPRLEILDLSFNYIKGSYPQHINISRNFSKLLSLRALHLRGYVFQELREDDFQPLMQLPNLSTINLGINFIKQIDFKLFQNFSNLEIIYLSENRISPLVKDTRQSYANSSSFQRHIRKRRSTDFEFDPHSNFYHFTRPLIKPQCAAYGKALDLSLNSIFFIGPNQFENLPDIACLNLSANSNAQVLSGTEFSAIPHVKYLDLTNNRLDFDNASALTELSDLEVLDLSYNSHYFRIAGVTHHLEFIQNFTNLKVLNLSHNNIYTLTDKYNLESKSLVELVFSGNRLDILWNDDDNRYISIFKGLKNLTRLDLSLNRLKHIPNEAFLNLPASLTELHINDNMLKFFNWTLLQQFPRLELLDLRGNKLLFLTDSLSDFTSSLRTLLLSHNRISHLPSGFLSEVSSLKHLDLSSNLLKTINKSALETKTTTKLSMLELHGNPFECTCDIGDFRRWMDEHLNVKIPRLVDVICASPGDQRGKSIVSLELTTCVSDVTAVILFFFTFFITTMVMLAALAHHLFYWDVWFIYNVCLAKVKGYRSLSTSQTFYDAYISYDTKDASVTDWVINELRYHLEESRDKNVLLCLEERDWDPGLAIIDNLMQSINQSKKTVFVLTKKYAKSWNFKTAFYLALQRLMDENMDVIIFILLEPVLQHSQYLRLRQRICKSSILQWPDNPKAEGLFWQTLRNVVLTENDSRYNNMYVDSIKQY

CCC[C@@H](CCO)Nc1nc(N)nc2c(F)cccc12
MEC [1]: 0.25 µM
Activity [2]: 56615 pg/g
AUClast [3]: 7160 ng·h/g
bioavailability [4]: < 11%
Activity [5]: Below limit of detection
Activity [6]: 1930 pg/mL
fraction unbound at 4.5 h, 5 µM [7]: 0.46
Activity [8]: 50 pg/mL
Activity [9]: Below limit of detection
Activity [10]: Active
Cp [11]: 160 ng/mL
Activity [12]: 2865 pg/g
Activity [13]: 5185 pg/g
Activity [14]: 2400 pg/mL
Activity [15]: 295 pg/mL
Activity [16]: >51200 pg/mL
Activity [17]: 630 pg/mL
Activity [18]: 7790 pg/g
Cmax [19]: 385 ng/g
